Measurements gathered from unrelated publications.
Each line is one published result; the experiments were not run side by side.
Read-out: cell growth or viability

SMILES	cell line	test	conditions	measurement	result
CCCCCCCCCCCCNC(=O)NCCCC[C@H](NS(C)(=O)=O)C(=O)N[C@H](C)C(=O)N[C@@H](CCCNC(=N)N)C(N)=O	HeLa	MTT	72 h	EC50	23.1 to 41.4 µM
O=C1Nc2ccccc2C1=NNc1nnc2n1N=C(c1ccccc1)CS2	Hs-578T	SRB	10 µM	inhibition	28%
COc1ccc(-c2ccc(-c3ccc(C(=N)N)nc3)s2)cc1	Hs-578T	SRB		GI50	1.82 µM
C=CC(=O)N1CCC[C@@H](n2nc(-c3ccc(Oc4ccccc4)cc3)c3c(N)ncnc32)C1	NB-4	ATP luminescence	72 h	GI50	7.5 µM
N[C@@H]1CCCN(c2c(/C=C3\SC(=O)NC3=O)cccc2-c2ccccc2)C1	KMS-11	thymidine uptake		GI50	4.67 µM
Cc1ccc(NC(=O)c2ccc(CN3CCN(C)CC3)cc2)cc1Nc1nccc(-c2cccnc2)n1	HeLa	MTT	1 µM, 48 h	inhibition	11%
COc1cc(-c2ccc(-c3ccc(C(=N)N)nc3)s2)cc(OC)c1OC	Hs-578T	SRB		GI50	2.59 µM
N=C(CCl)NCCC[C@H](NC(=O)c1ccccc1)C(N)=O	U2OS	XTT	72 h	EC50	> 200 µM
Cn1nnc2c(C(N)=O)ncn2c1=O	Hs746T			EC50	> 1000 µM
COc1ccc(-c2ccc(-c3ccc(C(=N)N)nc3)s2)cc1Cl	Hs-578T	SRB		GI50	1.85 µM
CCCCCCCCCCCCNC(=S)NCCCC[C@H](NS(C)(=O)=O)C(=O)N[C@@H](C)C(=O)N[C@@H](CCCNC(=N)N)C(N)=O	HeLa	MTT	72 h	EC50	28.9 to 39.1 µM
COc1cccc(Oc2ccccc2NC(=O)CNC(=O)c2cccc3ccccc23)c1	Hs-578T	SRB	48 h	GI50	0.38 µM
